Compound activity (PubChem BioAssay)
Sampled rows, rich in hits. Any-hit rate of the full collection: about 6.1%.
Measles CPE = compounds protecting cells from measles virus cytopathic effect, primary screen, measles RdRp inhibitor project, single point, MLSMR library, absorbance | Measles virus-infected cells, CPE protection | protection (pct of control), % at 4 µM | hit rate 1.5% among 140,000; in the data active = protection mostly above about 24%, no sharp cut-off; inactive = mostly below about 26%
Yeast life ext = compounds extending yeast replicative lifespan, primary screen, S. cerevisiae, OD615; hit rate 0.68% among 130,000; S. cerevisiae growth with nicotinamide; deaD strain in restrictive glucose medium; inhibition of the nicotinamide effect, % at 10 µM; AID 775, 2007;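 active = inhibition above a set limit, placed 3 SD over the median of all compounds, cut at about 26% in these data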;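 also: 0% = nicotinamide-treated wells and 100% = cells grown without nicotinamide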
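Assay system: engineered S. cerevisiae DeaD replicative-lifespan strain, galactose-grown log-phase cells; Buffer or medium: CSMM-D glucose medium, restrictive; Probe or stimulus: nicotinamide 1.5 mM; Compound: single dose 10 µM compound, 0.25% DMSO; Schedule: 4 h preincubation then 48 h treatment at 30 °C; Technique: OD615 measurement.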
RAM inhibit = inhibitors of the yeast RAM network, primary screen, dse1pr::URA3 reporter, 5-FOA selection; S. cerevisiae dse1pr::URA3 reporter, 5-FOA growth OD615, 2 d; analog-sensitive cbk1-as2 kinase mutant strain; inhibition, % at 50 µM; hit rate 1.8% among 190,000; AID 868, 2007;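 active = inhibition above a set limit, 3 SD over mean compound inhibition, cut at about 8.4% in these data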;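 also: 0% = DMSO-only wells with no growth and 100% = 10 µM 1-NA-PP1 full growth; inhibition rescues growth on 5-FOA so higher OD means more RAM inhibition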
DAT uptake mod = changed hDAT dopamine uptake under cocaine IC80, either direction, primary screen, cocaine antagonist project, cell-based, LLC-PK1 hDAT, [14C]-dopamine uptake, MLSMR; LLC-PK1 hDAT cells, [14C]-dopamine uptake with cocaine IC80; actives deviate in either direction; AID 449768, 2010; Sodium-dependent dopamine transporter (Homo sapiens), Q01959; B-score at 10 µM; hit rate 1.3% among 110,000;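 active = Z score or B-score, a plate-position-corrected score, falls beyond the plate's 99.7% confidence bounds, in either direction; inactive = both scores lie inside the 99.7% bounds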;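 also: scored against the spread of the other compound wells on the same plate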
Target sequence (Q01959 whole entry, looked up): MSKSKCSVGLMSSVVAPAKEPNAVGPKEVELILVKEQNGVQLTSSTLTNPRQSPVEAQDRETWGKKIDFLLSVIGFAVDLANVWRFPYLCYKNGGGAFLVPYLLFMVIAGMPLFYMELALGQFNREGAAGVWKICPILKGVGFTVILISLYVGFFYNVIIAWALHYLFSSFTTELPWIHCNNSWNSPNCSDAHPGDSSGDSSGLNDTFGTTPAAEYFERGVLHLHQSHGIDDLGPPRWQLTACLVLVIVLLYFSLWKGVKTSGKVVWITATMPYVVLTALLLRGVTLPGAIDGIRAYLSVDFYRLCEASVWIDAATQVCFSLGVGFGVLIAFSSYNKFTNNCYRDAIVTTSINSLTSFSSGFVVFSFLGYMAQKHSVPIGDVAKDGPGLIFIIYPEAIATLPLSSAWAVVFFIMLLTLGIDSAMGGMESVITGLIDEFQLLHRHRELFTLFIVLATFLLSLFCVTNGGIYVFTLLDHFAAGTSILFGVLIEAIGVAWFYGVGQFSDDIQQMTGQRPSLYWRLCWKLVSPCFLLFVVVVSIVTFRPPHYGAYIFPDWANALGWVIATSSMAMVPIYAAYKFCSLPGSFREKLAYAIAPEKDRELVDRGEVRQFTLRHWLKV
BB579 growth dn = growth inhibitors of yeast BB579 in restrictive medium, primary screen, yeast lifespan-shortening project, S. cerevisiae; OD615, 48 h; hit rate 0.51% among 140,000; AID 804, 2007; inhibition, % at 10 µM;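 active = inhibition above a set limit, 3 SD over the mean compound inhibition, cut at about 44% in these data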
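Assay system: S. cerevisiae DeaD strain BB579 yeast. Medium: CSMM-D restrictive synthetic medium containing dextrose (glucose). Times: 4 h cell preincubation, 48 h compound exposure, 30 °C humidified. Signal: OD615 turbidity measurement. Benchmarks: positive control amphotericin B 10 µg/mL.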
WT yeast gro inh = growth inhibition of WT strain, primary screen, mitochondrial fusion inhibitor project, WT and mutant strains, chemical genetic. mitochondrial fusion phenotypic screen. inhibition, % at 10 µM. hit rate 2.1% among 190,000. AID 1362, 2008; in the data active = inhibition above about 58%; tested in S. cerevisiae
Numbers without * were called inactive.

Screening Cc1ccc(C(=O)OCC(=O)Nc2nc(-c3ccccc3)cs2)cc1NC(=O)c1ccco1 returned RAM inhibit 5.1 and WT yeast gro inh 15.7.
Screening O=C(Nc1ccc(S(=O)(=O)N2CCN(Cc3ccccc3)CC2)cc1)c1cnccn1 returned Measles CPE 7.0, Yeast life ext 10.9, RAM inhibit 1.2, DAT uptake mod -0.669, BB579 growth dn -25.6 and WT yeast gro inh 59.7*.
For Cc1cc(=O)[nH]c(SCC(=O)Nc2ccc(F)c([N+](=O)[O-])c2)n1 the results were RAM inhibit 0.0 and WT yeast gro inh -1.3.
For COc1ccc(/C=C/C(=O)c2ccc3c4c(cccc24)CC3)cc1 the results were Measles CPE 7.4, Yeast life ext -2.5, RAM inhibit 8.8*, BB579 growth dn -5.6 and WT yeast gro inh 12.8.
`N#Cc1cccc(NC(=O)COC(=O)c2ccc3c(=O)n4c(nc3c2)CCC4)c1` gave RAM inhibit 0.2 and WT yeast gro inh -15.8.
CCOC(=O)c1sc(NC(=O)c2ccc(S(=O)(=O)N(C)C)cc2)nc1C was read as Measles CPE 4.0, Yeast life ext -15.3, RAM inhibit 10.1*, DAT uptake mod -0.453, BB579 growth dn -44.5 and WT yeast gro inh 1.1.
For O=C(Nc1cc(Cl)cc(Cl)c1)C(c1ccccc1)N1CCCCC1 (stereo unspecified) the results were Measles CPE 6.8, Yeast life ext -2.3, RAM inhibit 0.7, BB579 growth dn -33.7 and WT yeast gro inh 65.7*.
For CC1CC2=C(NC(=S)NC2c2cccc(F)c2)/C(=C/c2cccc(F)c2)C1 (stereo unspecified) the results were RAM inhibit 4.5 and WT yeast gro inh 61.3*.
For O=C(CSCc1ccc(F)cc1)NCc1ccco1 the results were Measles CPE 4.4, Yeast life ext -0.7, RAM inhibit 0.9, DAT uptake mod -1.2, BB579 growth dn -14.1 and WT yeast gro inh -7.3.
CC(C)c1nc(SCc2c(F)cccc2Cl)c2c(=O)n(C)c(=O)n(C)c2n1 was read as Measles CPE 8.5, Yeast life ext -10.3, RAM inhibit 8.0, DAT uptake mod 3.27*, BB579 growth dn -40.0 and WT yeast gro inh 8.8.
`Cc1ccc(S(=O)(=O)Nc2ccccc2/C=N/c2nc3ccccc3n2C(C)C)cc1` gave Measles CPE 18.0, Yeast life ext 53.4*, RAM inhibit 0.0, BB579 growth dn -9.6 and WT yeast gro inh 45.7.
`O=C(Nc1cc(S(=O)(=O)N2CCOCC2)ccc1Cl)C(=O)c1c(-c2ccccc2)cc2ccccn12` gave Measles CPE 27.3, Yeast life ext 5.3, RAM inhibit 1.6, DAT uptake mod 1.35, BB579 growth dn -29.8 and WT yeast gro inh 98.5*.
Screening COc1ccccc1C(=O)NCC(=O)N/N=C/c1cn[nH]c1-c1ccccc1 returned RAM inhibit 2.5 and WT yeast gro inh -2.0.
Cc1ccc(C(=O)N2c3ccc(F)cc3CCC2C)o1 (stereo unspecified) was read as Measles CPE 1.8, Yeast life ext -5.8, RAM inhibit 0.0, DAT uptake mod -1.5, BB579 growth dn -17.4 and WT yeast gro inh 5.7.
`Cc1nn(Cc2c(F)c(F)c(F)c(F)c2F)c(C)c1NC(=O)c1cccc(COc2ccc(Cl)cc2)c1` gave Measles CPE 2.7, Yeast life ext -20.8, RAM inhibit 5.1, DAT uptake mod -0.453, BB579 growth dn -51.7 and WT yeast gro inh 9.9.
Screening COc1cccc(C2Nc3c(F)cc(Br)cc3C3C=CCC32)c1OC (stereo unspecified) returned Measles CPE 27.8, Yeast life ext 0.2, RAM inhibit 7.7, BB579 growth dn -63.8 and WT yeast gro inh 66.1*.
Screening O=C(Nc1ccccc1)N(Cc1ccccc1)CC(O)C(F)(F)F (stereo unspecified) returned Measles CPE 12.0, Yeast life ext -7.4, RAM inhibit 1.1, DAT uptake mod -0.0551, BB579 growth dn -21.0 and WT yeast gro inh 19.5.
`O=C(/C=C/c1cnc2ccccc2n1)NC12CC3CC(CC(C3)C1)C2` gave Measles CPE 22.2, Yeast life ext -7.0, RAM inhibit 1.9, BB579 growth dn 3.3 and WT yeast gro inh -9.5.
For O=C(N=Nc1ccc(NOC(=O)c2ccccc2Br)cc1)c1ccccc1O the results were RAM inhibit 11.0* and WT yeast gro inh 42.2.
Screening COc1ccc(C2NCCC3(O)CCCCC23)c(OC)c1OC (stereo unspecified) returned Measles CPE 34.9*, Yeast life ext 0.0, RAM inhibit -0.5, DAT uptake mod -0.901, BB579 growth dn -23.4 and WT yeast gro inh -5.6.
Screening COc1ccc(C2(CNC(=O)c3cccs3)CCOCC2)cc1 returned RAM inhibit 0.3 and WT yeast gro inh 1.4.
`COc1ccc(C2C(C(C)=O)=C(C)N=c3s/c(=C\c4cc(C)n(C)c4C)c(=O)n32)c(OC)c1` (stereo unspecified) gave Measles CPE 7.7, Yeast life ext -5.7, RAM inhibit 8.4*, DAT uptake mod 0.0114, BB579 growth dn -38.0 and WT yeast gro inh 20.9.
For NC(=O)CC1(CC(=O)O)CCCCC1 the results were Measles CPE 68.0*, Yeast life ext -8.2, RAM inhibit 1.3, DAT uptake mod -0.574, BB579 growth dn -19.7 and WT yeast gro inh -18.1.
`COc1ccc(OC)c(/C=C/C(=O)N(C)CC(=O)Nc2cc(C)ccc2C)c1` gave Measles CPE 11.9, Yeast life ext -1.3, RAM inhibit 1.9, BB579 growth dn -32.8 and WT yeast gro inh -5.4.
Screening S=c1[nH]nc(-c2cccnc2)n1Cc1ccccc1 returned Measles CPE 49.7*, Yeast life ext -16.0, RAM inhibit 1.6, DAT uptake mod 0.0106, BB579 growth dn -25.9 and WT yeast gro inh -10.2.
`O=C(CSc1nnc(-c2ccc(F)cc2)c2ccccc12)Nc1c(F)cccc1F` gave Measles CPE 36.9*, Yeast life ext 13.7, RAM inhibit -0.5, BB579 growth dn -39.9 and WT yeast gro inh 5.4.
C/C=C/C=N/Nc1nc(-c2ccc([N+](=O)[O-])cc2)cs1 was read as Measles CPE 11.3, Yeast life ext -6.7, RAM inhibit 0.9, BB579 growth dn -14.8 and WT yeast gro inh 23.5.
For CC(C)N1C(=O)/C(=C\c2nc3ccccc3c(=O)n2-c2ccccc2)c2ccccc21 the results were Measles CPE 4.7, Yeast life ext 16.4, RAM inhibit 5.2, BB579 growth dn -34.4 and WT yeast gro inh 83.6*.
For CCc1nnc(NS(=O)(=O)c2ccc(NC(=O)/C=C/c3ccccc3Cl)cc2)s1 the results were RAM inhibit 8.8* and WT yeast gro inh 0.6.
CCCc1nnc(-c2cc(OC)c(OC)c(OC)c2)o1 was read as Measles CPE 8.2, Yeast life ext -3.5, RAM inhibit 2.3, BB579 growth dn -35.9 and WT yeast gro inh 11.3.
Cc1ccccc1S(=O)(=O)c1c(C)cc(-c2ccccc2)[nH]c1=O was read as Measles CPE 21.3, Yeast life ext -6.3, RAM inhibit 4.8, DAT uptake mod 0.113, BB579 growth dn -53.0 and WT yeast gro inh -3.1.
For C/C(=N\NC(=S)NCc1ccccc1)c1ccc(Br)cc1 the results were RAM inhibit 9.9* and WT yeast gro inh 71.5*.
For CCN(CC)c1ccc(NC(=O)OC)cc1 the results were Measles CPE 3.4, Yeast life ext -2.0, RAM inhibit -0.3, DAT uptake mod 0.0327, BB579 growth dn -71.2 and WT yeast gro inh -25.4.
